The list is not random: actives were taken first. Their share in the collection is about 0.89%.
iPSC survival up – increases survival of single human iPS cells | hiPSC single-cell survival, ATPlite luminescence; 100% = ROCK inhibitor wells, 0% = DMSO | 360,000 compounds, 0.044% hits | survival enhancement, % at 20 µM | AID 602274; in the data active means survival enhancement above about 18%;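 further: cells exposed to compounds for 16 hours before the ATP read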
PG9 binder – binds the HIV-1 gp120 antibody PG9; AID 624416; inhibition, % at 6.7 µM; 360,000 compounds, 0.43% hits; TR-FRET gp120-PG9 antibody binding; in the data active means inhibition above about 8.5%
ABCB6 inh 2 – inhibitors of human ABC transporter ABCB6 | K562-ABCB6 porphyrin accumulation, flow cytometry, 1 h; stronger effect = lower value | fluorescence ratio to DMSO, % at 10 µM | 360,000 compounds, 0.19% hits | AID 602162;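 active means fluorescence ratio to DMSO below 75%, the collection mean minus 3 SD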;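 further: signal is porphyrin accumulated inside mitochondria; lower ratio means ABCB6 inhibition with less porphyrin fluorescence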
Target sequence (Q9NP58 whole entry, looked up): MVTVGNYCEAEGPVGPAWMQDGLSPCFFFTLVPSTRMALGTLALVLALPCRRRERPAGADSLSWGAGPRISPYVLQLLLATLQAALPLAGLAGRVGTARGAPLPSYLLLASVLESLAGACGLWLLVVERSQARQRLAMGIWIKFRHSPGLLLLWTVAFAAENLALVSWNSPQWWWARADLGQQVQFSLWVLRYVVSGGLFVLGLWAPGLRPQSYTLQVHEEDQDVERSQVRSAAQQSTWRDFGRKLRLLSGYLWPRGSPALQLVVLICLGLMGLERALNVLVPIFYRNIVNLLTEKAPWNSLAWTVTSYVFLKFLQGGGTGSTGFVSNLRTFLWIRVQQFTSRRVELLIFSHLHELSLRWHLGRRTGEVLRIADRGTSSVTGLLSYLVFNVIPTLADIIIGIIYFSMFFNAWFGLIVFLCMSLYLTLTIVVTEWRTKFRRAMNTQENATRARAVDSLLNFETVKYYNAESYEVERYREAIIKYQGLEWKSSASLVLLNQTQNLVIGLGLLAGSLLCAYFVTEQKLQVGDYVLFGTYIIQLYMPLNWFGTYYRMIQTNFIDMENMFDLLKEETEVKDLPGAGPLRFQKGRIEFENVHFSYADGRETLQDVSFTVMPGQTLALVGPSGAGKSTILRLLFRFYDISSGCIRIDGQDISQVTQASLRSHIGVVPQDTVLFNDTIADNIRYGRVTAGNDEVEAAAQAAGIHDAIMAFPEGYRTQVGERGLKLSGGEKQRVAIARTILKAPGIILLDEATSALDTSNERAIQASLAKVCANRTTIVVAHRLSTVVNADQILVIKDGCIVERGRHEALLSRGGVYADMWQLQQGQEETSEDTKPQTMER
Arr AP2 block – blocks beta-arrestin peptide binding to AP2 adaptin | FITC-arrestin peptide / GST-AP2 beads, flow cytometry; AP2 beta2 appendage carries R879A mutation | inhibition, % at 10 µM | 340,000 compounds, 0.31% hits | AID 504490;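 active means inhibition above a set limit, near 3 SD of compounds lacking own fluorescence, cut at about 54% in these data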
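Material – AP2 appendage R879A on GSH beads · Buffer or medium – PBS with 0.05% Tween 20 and 0.1% BSA · Probe or stimulus – fluorescein-tagged arrestin peptide at 50 nM final · Incubation – compound with beads 12 min RT, then probe 1 h RT · Detection – high-throughput flow cytometry of beads, ex 488, em 535 nm · Evaluation – percent response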
PG9 bind confirm – confirmation of small molecules binding HIV-1 gp120 antibody PG9 | shares compounds with PG9 binder | TR-FRET PG9 antibody binding, biochemical | inhibition, % at 6.7 µM | 1,500 compounds, 90% hits; in the data active means inhibition above about 9%
PGV04 Ab binding – counter-screen for PG9 binders: binding control antibody PGV04 | TR-FRET PGV04 antibody-gp120 binding, biochemical | 1,500 compounds, 95% hits | inhibition, % at 6.7 µM | shares compounds with PG9 binder; in the data active means inhibition above about 9.5%
Hits are given with their value; – = inactive; · = not tested or not shown.

SMILES	iPSC survival up	PG9 binder	ABCB6 inh 2	Arr AP2 block	PG9 bind confirm	PGV04 Ab binding
N#Cc1c(-c2ccccc2)nc(SCC(=O)Nc2ccc(OC(F)(F)Cl)cc2)[nH]c1=O	–	8.8	–	–	18	22
COc1ccc2cc(C#N)c(Nc3cccc(F)c3)nc2c1	–	–	–	–	·	·
N/C(=N\OC(=O)COc1ccc2ccccc2c1Br)c1cccnc1	·	10.2	·	·	13.5	18.8
Cc1nn(Cc2ccccc2Cl)c(Cl)c1/C=C/C(=O)OCC(=O)NC(N)=O	–	–	–	–	·	·
CC(C)CN(C(=O)CCC(=O)OCc1ccc(Cl)cc1Cl)c1c(N)n(CC(C)C)c(=O)[nH]c1=O	–	–	–	–	·	·
COc1ccc(S(=O)(=O)N(CC(=O)O)c2ccccn2)cc1	–	–	–	–	·	·
COC(=O)[C@]12C[C@H](CC(=O)N3CCOCC3)C(=O)N(Cc3ccccc3)C1=C[C@H](C(C)(C)C)O[C@@H]2C	·	–	·	·	·	·
CC[n+]1c(/C=C(\C)SC)sc2ccccc21	–	–	–	–	·	·
COc1ccc(Cl)cc1C(=O)NNC(=O)c1n[nH]c2ccccc12	–	10	–	–	24	31
O=C(Cc1cccc(C(F)(F)F)c1)Nc1ccc(S(=O)(=O)N2CCCC2)cc1	–	–	–	–	·	·
Cc1nc(SCC(=O)Nc2ccccc2)c2oc3ccccc3c2n1	–	95	–	–	96	99
O=C(COC(=O)c1ccc2c(c1)OCO2)NCc1ccc(Cl)cc1	–	12.3	–	–	–	18.7
O=S(=O)(NCc1ccccc1)NCc1ccccc1F	–	–	–	–	·	·
COc1cccc(C2C(C(=O)c3cc4ccccc4o3)=C(O)C(=O)N2c2cc(C)on2)c1OC (stereo not given)	–	19.2	–	–	27.5	42.7
COC(=O)C1=C(C)N(Cc2ccccc2C(F)(F)F)C(=NCc2ccc(OC)cc2)NC1c1ccc(C(F)(F)F)cc1 (stereo not given)	·	–	·	·	·	·
CCN=C1NC(c2ccc(C(F)(F)F)cc2)C(C(=O)OC)=C(C)N1Cc1cccc(C(F)(F)F)c1 (stereo not given)	·	–	·	·	·	·
COc1ccccc1CCCNC(=O)C1CCC(=O)N(Cc2ccccc2F)C1 (stereo not given)	–	–	–	–	·	·
O=C(CCS(=O)(=O)c1ccccc1)Nc1ccc(-c2nc3ccccc3s2)c(O)c1	–	26	–	–	22	51
CN(C)CCCN1C(=O)C(O)=C(C(=O)c2cc3ccccc3o2)C1c1ccccn1 (stereo not given)	–	26.4	–	–	40.0	51.0
CC(=O)c1sc(Nc2ccccn2)nc1C	–	30.1	–	–	38.5	51.0
Cc1ccc2cc(C#N)c(NCc3ccccc3)nc2c1	–	34.6	–	–	30.1	55.0
COc1cccc(CNC(=O)[C@H]2CCCN2C(=O)[C@H]2CCCN2C(=O)c2cccs2)c1	·	–	·	·	·	·
Cc1cc(Br)c2nc3c(c(C(=O)O)c2c1)CCCCC3	–	74.5	–	–	73.8	88.3
N/C(=N\c1nc(CSc2nc3ccccc3s2)cc(=O)[nH]1)Nc1ccc(F)cc1	–	9.3	–	–	27.4	39.6
CCn1c(Cc2ccccc2)nnc1SCC(=O)Nc1nc2ccccc2s1	–	16.5	–	–	28.5	40.0
SMILES	iPSC survival up	PG9 binder	ABCB6 inh 2	Arr AP2 block	PG9 bind confirm	PGV04 Ab binding
Cc1cc(-c2ccc(Cl)cc2)c(C#N)c(N)n1	–	55.0	–	–	64.5	79.5
O=C(COC(=O)c1ccccc1O)NNC(=O)c1ccc(Br)cc1	–	9.5	–	–	13.9	25.2
COc1ccc(OCCCC(=O)Nc2ccc3c(c2)OCCO3)cc1	–	–	–	–	·	·
CCCCNC(=O)Cn1c(=O)oc2cc(S(=O)(=O)N3CC(C)CC(C)C3)ccc21 (stereo not given)	–	–	–	–	·	·
CCCCC1=CC2=C(c3ccco3)C(=O)C(C)(OC(=O)c3ccc(OC)cc3)C(=O)C2=CN1C(CO)CO (stereo not given)	–	13.3	–	–	14.0	16.5
COCc1[nH]nc2c1C(c1ccc(C)cc1)NC2=O (stereo not given)	·	–	·	·	·	·
Cn1cccc1Cc1nnc(SCC(=O)Nc2nc3ccccc3s2)n1CCc1ccccc1	–	·	–	–	·	·
O=C1COc2ccc(C(=O)COC(=O)c3ncc(Cl)c(Cl)c3Cl)cc2N1	–	11	–	–	17	27
O=C(N[C@@H](Cc1cccnc1)C(=O)N1CCC[C@H]1C(=O)NC1CCCC1)C1CC1	·	–	·	·	·	·
Nc1nc2c(ncn2[C@@H]2O[C@H](C(=O)N[C@H](Cc3ccccc3)C(=O)NCc3ccc4c(c3)OCO4)[C@@H](O)[C@H]2O)c(=O)[nH]1	·	–	·	·	·	·
COCc1cc(N2CCNC[C@H]2C)ccc1N1C[C@@H](C)O[C@@H](C)C1	·	–	·	·	·	·
